Columns and labels:
P388 [1] = experiment: Antitumor activity against mouse P388 cells allografted in CD2F1 mouse assessed as increase in mouse survival at 200 mg/kg, ip of total 9 doses starting 24 hrs post tumor inoculation measured on day 5 of inoculation relative to control; format: functional; conditions: route intraperitoneal
How it was run: (§1)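 Male CD2F1 mice inoculated ip with 6×10^6 P388 leukemia cells. Dosing was ip as a suspension in distilled water–Tween 80, nine daily doses starting 24 h after inoculation. Activity was read as median survival time of treated vs control mice (% T/C); % T/C ≥ 120 was considered significant. Groups were 6 mice.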

Mus musculus [2] = experiment: Toxicity in mouse P388 cells allografted CD2F1 mouse assessed as body weight loss at 50 mg/kg, ip of total 9 doses starting 24 hrs post tumor inoculation measured on day 5 of inoculation relative to control; format: organism-based; parameters: dose 50 mg/kg, route intraperitoneal; conditions: in vivo
How it was run: (§2)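 Male CD2F1 mice inoculated ip with 6×10^6 P388 leukemia cells. Compounds given ip as distilled water–Tween 80 suspension, nine daily doses starting 24 h after inoculation; six mice per dose group. Treated-minus-control body-weight change (T − C) and toxicity-day survivors recorded on day 5 (4 days after first dose).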

Mus musculus [3] = experiment: Toxicity in mouse P388 cells allografted CD2F1 mouse assessed as mouse survival at 12.5 mg/kg, ip of total 9 doses starting 24 hrs post tumor inoculation measured on day 5 of inoculation relative to control; format: organism-based; parameters: dose 12.5 mg/kg, route intraperitoneal; conditions: in vivo
How it was run: (§3)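 Male CD2F1 mice bearing ip P388 leukemia (6×10^6 cells) were dosed ip with nine daily doses in distilled water–Tween 80 suspension, starting 24 h after inoculation. Survivors per group of 6 were counted on day 5, i.e. 4 days after the first dose. Body-weight change of treated minus control mice was also recorded.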

Mus musculus [4] = experiment: Toxicity in mouse P388 cells allografted CD2F1 mouse assessed as body weight loss at 100 mg/kg, ip of total 9 doses starting 24 hrs post tumor inoculation measured on day 5 of inoculation relative to control; format: organism-based; parameters: dose 100 mg/kg, route intraperitoneal; conditions: in vivo; how it was run: as §2
Mus musculus [5] = experiment: Toxicity in mouse P388 cells allografted CD2F1 mouse assessed as mouse survival at 50 mg/kg, ip of total 9 doses starting 24 hrs post tumor inoculation measured on day 5 of inoculation relative to control; format: organism-based; parameters: dose 50 mg/kg, route intraperitoneal; conditions: in vivo; how it was run: as §3
P388 [6] = experiment: Antitumor activity against mouse P388 cells allografted in CD2F1 mouse assessed as increase in mouse survival at 100 mg/kg, ip of total 9 doses starting 24 hrs post tumor inoculation measured on day 5 of inoculation relative to control; format: functional; conditions: route intraperitoneal; how it was run: as §1
Mus musculus [7] = experiment: Toxicity in mouse P388 cells allografted CD2F1 mouse assessed as body weight loss at 12.5 mg/kg, ip of total 9 doses starting 24 hrs post tumor inoculation measured on day 5 of inoculation relative to control; format: organism-based; parameters: dose 12.5 mg/kg, route intraperitoneal; conditions: in vivo; how it was run: as §2
P388 [8] = experiment: Antitumor activity against mouse P388 cells allografted in CD2F1 mouse assessed as increase in mouse survival at 12.5 mg/kg, ip of total 9 doses starting 24 hrs post tumor inoculation measured on day 5 of inoculation relative to control; format: functional; conditions: route intraperitoneal; how it was run: as §1
P388 [9] = experiment: Antitumor activity against mouse P388 cells allografted in CD2F1 mouse assessed as increase in mouse survival at 25 mg/kg, ip of total 9 doses starting 24 hrs post tumor inoculation measured on day 5 of inoculation relative to control; format: functional; conditions: route intraperitoneal; how it was run: as §1
Mus musculus [10] = experiment: Toxicity in mouse P388 cells allografted CD2F1 mouse assessed as mouse survival at 25 mg/kg, ip of total 9 doses starting 24 hrs post tumor inoculation measured on day 5 of inoculation relative to control; format: organism-based; parameters: dose 25 mg/kg, route intraperitoneal; conditions: in vivo; how it was run: as §3
P388 [11] = experiment: Antitumor activity against mouse P388 cells allografted in CD2F1 mouse assessed as increase in mouse survival at 50 mg/kg, ip of total 9 doses starting 24 hrs post tumor inoculation measured on day 5 of inoculation relative to control; format: functional; conditions: route intraperitoneal; how it was run: as §1
Mus musculus [12] = experiment: Toxicity in mouse P388 cells allografted CD2F1 mouse assessed as body weight loss at 200 mg/kg, ip of total 9 doses starting 24 hrs post tumor inoculation measured on day 5 of inoculation relative to control; format: organism-based; parameters: dose 200 mg/kg, route intraperitoneal; conditions: in vivo; how it was run: as §2
Mus musculus [13] = experiment: Toxicity in mouse P388 cells allografted CD2F1 mouse assessed as body weight loss at 25 mg/kg, ip of total 9 doses starting 24 hrs post tumor inoculation measured on day 5 of inoculation relative to control; format: organism-based; parameters: dose 25 mg/kg, route intraperitoneal; conditions: in vivo; how it was run: as §2
Mus musculus [14] = experiment: Toxicity in mouse P388 cells allografted CD2F1 mouse assessed as mouse survival at 200 mg/kg, ip of total 9 doses starting 24 hrs post tumor inoculation measured on day 5 of inoculation relative to control; format: organism-based; parameters: dose 200 mg/kg, route intraperitoneal; conditions: in vivo; how it was run: as §3
Mus musculus [15] = experiment: Toxicity in mouse P388 cells allografted CD2F1 mouse assessed as mouse survival at 100 mg/kg, ip of total 9 doses starting 24 hrs post tumor inoculation measured on day 5 of inoculation relative to control; format: organism-based; parameters: dose 100 mg/kg, route intraperitoneal; conditions: in vivo; how it was run: as §3
Mus musculus [16] = experiment: Toxicity in mouse P388 cells allografted CD2F1 mouse assessed as body weight loss at 5 mg/kg, ip of total 9 doses starting 24 hrs post tumor inoculation measured on day 5 of inoculation relative to control; format: organism-based; parameters: dose 5 mg/kg, route intraperitoneal; conditions: in vivo; how it was run: as §2
Mus musculus [17] = experiment: Toxicity in mouse P388 cells allografted CD2F1 mouse assessed as mouse survival at 20 mg/kg, ip of total 9 doses starting 24 hrs post tumor inoculation measured on day 5 of inoculation relative to control; format: organism-based; parameters: dose 20 mg/kg, route intraperitoneal; conditions: in vivo; how it was run: as §3
P388 [18] = experiment: Antitumor activity against mouse P388 cells allografted in CD2F1 mouse assessed as increase in mouse survival at 40 mg/kg, ip of total 9 doses starting 24 hrs post tumor inoculation measured on day 5 of inoculation relative to control; format: functional; conditions: route intraperitoneal; how it was run: as §1
Mus musculus [19] = experiment: Toxicity in mouse P388 cells allografted CD2F1 mouse assessed as mouse survival at 80 mg/kg, ip of total 9 doses starting 24 hrs post tumor inoculation measured on day 5 of inoculation relative to control; format: organism-based; parameters: dose 80 mg/kg, route intraperitoneal; conditions: in vivo; how it was run: as §3
P388 [20] = experiment: Antitumor activity against mouse P388 cells allografted in CD2F1 mouse assessed as increase in mouse survival at 10 mg/kg, ip of total 9 doses starting 24 hrs post tumor inoculation measured on day 5 of inoculation relative to control; format: functional; conditions: route intraperitoneal; how it was run: as §1
Mus musculus [21] = experiment: Toxicity in mouse P388 cells allografted CD2F1 mouse assessed as mouse survival at 5 mg/kg, ip of total 9 doses starting 24 hrs post tumor inoculation measured on day 5 of inoculation relative to control; format: organism-based; parameters: dose 5 mg/kg, route intraperitoneal; conditions: in vivo; how it was run: as §3
Mus musculus [22] = experiment: Toxicity in mouse P388 cells allografted CD2F1 mouse assessed as body weight loss at 80 mg/kg, ip of total 9 doses starting 24 hrs post tumor inoculation measured on day 5 of inoculation relative to control; format: organism-based; parameters: dose 80 mg/kg, route intraperitoneal; conditions: in vivo; how it was run: as §2
Mus musculus [23] = experiment: Toxicity in mouse P388 cells allografted CD2F1 mouse assessed as body weight loss at 40 mg/kg, ip of total 9 doses starting 24 hrs post tumor inoculation measured on day 5 of inoculation relative to control; format: organism-based; parameters: dose 40 mg/kg, route intraperitoneal; conditions: in vivo; how it was run: as §2
Mus musculus [24] = experiment: Toxicity in mouse P388 cells allografted CD2F1 mouse assessed as mouse survival at 40 mg/kg, ip of total 9 doses starting 24 hrs post tumor inoculation measured on day 5 of inoculation relative to control; format: organism-based; parameters: dose 40 mg/kg, route intraperitoneal; conditions: in vivo; how it was run: as §3
Mus musculus [25] = experiment: Toxicity in mouse P388 cells allografted CD2F1 mouse assessed as body weight loss at 10 mg/kg, ip of total 9 doses starting 24 hrs post tumor inoculation measured on day 5 of inoculation relative to control; format: organism-based; parameters: dose 10 mg/kg, route intraperitoneal; conditions: in vivo; how it was run: as §2
Mus musculus [26] = experiment: Toxicity in mouse P388 cells allografted CD2F1 mouse assessed as mouse survival at 10 mg/kg, ip of total 9 doses starting 24 hrs post tumor inoculation measured on day 5 of inoculation relative to control; format: organism-based; parameters: dose 10 mg/kg, route intraperitoneal; conditions: in vivo; how it was run: as §3
P388 [27] = experiment: Antitumor activity against mouse P388 cells allografted in CD2F1 mouse assessed as increase in mouse survival at 80 mg/kg, ip of total 9 doses starting 24 hrs post tumor inoculation measured on day 5 of inoculation relative to control; format: functional; conditions: route intraperitoneal; how it was run: as §1
P388 [28] = experiment: Antitumor activity against mouse P388 cells allografted in CD2F1 mouse assessed as increase in mouse survival at 20 mg/kg, ip of total 9 doses starting 24 hrs post tumor inoculation measured on day 5 of inoculation relative to control; format: functional; conditions: route intraperitoneal; how it was run: as §1
P388 [29] = experiment: Antitumor activity against mouse P388 cells allografted in CD2F1 mouse assessed as increase in mouse survival at 5 mg/kg, ip of total 9 doses starting 24 hrs post tumor inoculation measured on day 5 of inoculation relative to control; format: functional; conditions: route intraperitoneal; how it was run: as §1
Mus musculus [30] = experiment: Toxicity in mouse P388 cells allografted CD2F1 mouse assessed as body weight loss at 20 mg/kg, ip of total 9 doses starting 24 hrs post tumor inoculation measured on day 5 of inoculation relative to control; format: organism-based; parameters: dose 20 mg/kg, route intraperitoneal; conditions: in vivo; how it was run: as §2

Question: Which T/C (P388 [1]) does the source give for `CNC(=O)OCc1c(COC(=O)NC)c(-c2ccc(S(C)(=O)=O)cc2)n(C)c1C` here?
Answer: 198%

Question: And the Activity (Mus musculus [2])?
Answer: 1.1 g

Question: And the Activity (Mus musculus [3])?
Answer: Non-toxic

Question: And the Activity (Mus musculus [4])?
Answer: 2.1 g

Question: What about the Activity (Mus musculus [5]) of the same compound?
Answer: Non-toxic

Question: What about the T/C (P388 [6]) of the same compound?
Answer: 180%

Question: And the Activity (Mus musculus [7])?
Answer: 0.4 g

Question: And the T/C (P388 [8])?
Answer: 136%

Question: And the T/C (P388 [9])?
Answer: 144%

Question: And the Activity (Mus musculus [10])?
Answer: Non-toxic

Question: What about the T/C (P388 [11]) of the same compound?
Answer: 162%

Question: And the Activity (Mus musculus [12])?
Answer: 3.7 g

Question: And the Activity (Mus musculus [13])?
Answer: 0.8 g

Question: And the Activity (Mus musculus [14])?
Answer: Non-toxic

Question: What about the Activity (Mus musculus [15]) of the same compound?
Answer: Non-toxic

Question: With `CNC(=O)OCc1c(COC(=O)NC)c(-c2ccc(S(=O)(=O)c3ccccc3)cc2)n(C)c1C` as the compound, how does the Activity (Mus musculus [16]) read?
Answer: 1.3 g

Question: What about the Activity (Mus musculus [17]) of the same compound?
Answer: Non-toxic

Question: What about the T/C (P388 [18]) of the same compound?
Answer: 153%

Question: And the Activity (Mus musculus [19])?
Answer: Non-toxic

Question: And the T/C (P388 [20])?
Answer: 136%

Question: What about the Activity (Mus musculus [21]) of the same compound?
Answer: Non-toxic

Question: And the Activity (Mus musculus [22])?
Answer: 3.6 g

Question: What about the Activity (Mus musculus [23]) of the same compound?
Answer: 3.1 g

Question: And the Activity (Mus musculus [24])?
Answer: Non-toxic

Question: What about the Activity (Mus musculus [25]) of the same compound?
Answer: 0.9 g

Question: What about the Activity (Mus musculus [26]) of the same compound?
Answer: Non-toxic

Question: What about the T/C (P388 [27]) of the same compound?
Answer: 153%

Question: What about the T/C (P388 [28]) of the same compound?
Answer: 146%

Question: What about the T/C (P388 [29]) of the same compound?
Answer: 137%

Question: And the Activity (Mus musculus [30])?
Answer: 1.9 g
